In ChEMBL document CHEMBL1149837, “Isothiocyanate sesquiterpenes from a sponge of the genus axinyssa” (2008) one finds Activity, GI50 and TGI data, which are given here for four compounds.

For assay [1], the system named is HT-29. In words: Cytotoxicity against human HT29 cells at 10ug/ml by SRB assay. The format is functional, cell-based. A digest of the protocol: (§1)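 SRB colorimetric assay of cell growth and viability, adapted from a published method, in human tumour lines MDA-MB-231 (breast adenocarcinoma), A-549 (lung adenocarcinoma) and HT-29 (colon adenocarcinoma). The highest concentration tested was 10 µg/mL. Read-outs were GI50 and TGI, both in µM.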

Assay [2] relates to A549. In words: Cytotoxicity against human A549 cells at 10ug/ml by SRB assay. In kind it is functional, cell-based. A digest of the protocol:
as §1
For orientation: In SRB staining, fixed cells bind dye roughly in proportion to their protein.

Assay [3] concerns MDA-MB-231. In words: Cytotoxicity against human MDA-MB-231 cells at 10ug/ml by SRB assay. In kind it is functional, cell-based. The essentials:
as §1

The test system of assay [4] is A549. In words: Cytotoxicity against human A549 cells by SRB assay. In kind it is functional. A digest of the protocol: as §1
Assay [5] relates to HT-29. In words: Cytotoxicity against human HT29 cells by SRB assay. The format is functional. The essentials:
as §1

Assay [6] concerns MDA-MB-231. In words: Cytotoxicity against human MDA-MB-231 cells by SRB assay. In kind it is functional. The essentials:
as §1

A word on the GI50: it is the concentration at which growth is held to half of that of the control. The TGI is the concentration at which net growth stops. Read a low TGI as more potent growth arrest.

Structures are written as SMILES. Active and inactive are the calls of the source. The rule behind the calls is not given here.

With `CC(C)[C@@]1(OO)CC[C@](C)(N=C=S)[C@@H]2CC[C@@](C)(O)C=C21`, the outcome in assay [1], in assay [2] and in assay [3] was inactive.

In the case of `CC(C)[C@@H]1CC[C@](C)(N=C=S)[C@@H]2CC[C@@](C)(O)C=C12` [AXINISOTHIOCYANATE J], the GI50 in assay [4] was found to be 11.8 µM; in assay [5], 11.8 µM; in assay [6], 10.4 µM. Moreover, the TGI in assay [4] was 19 µM; in assay [5], 14 µM; in assay [6], 14.3 µM.

Take `CC1=C[C@@H]2[C@@H](C(C)C)CC[C@@](C)(N=C=S)[C@@H]2CC1=O` [AXINISOTHIOCYANATE L]: the GI50 in assay [4] and in assay [5] was 31.4 µM in each case.

As to `CC(C)[C@@H]1CC[C@](C)(N=C=S)[C@]2(O)CC[C@@](C)(O)C=C12`, the result in assay [1], in assay [2] and in assay [3] was inactive.
